In brackets after ≈: the same amount, converted by molar mass.
Legend:
Vero [1] = assay: Inhibition effect was determined against Herpes simplex virus (HSV) -1 in vero cell monolayer culture; assay type: functional, Chlorocebus sabaeus
Human alphaherpesvirus 2 [2] = assay: Virus rating is measurement of degree of inhibition of virus-induced cytopathogenic effects and the degree of cytotoxicity produced by the test compound for Herpes simplex virus (HSV) -2; assay type: functional
Method in brief: (§1)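 Virus rating as defined by Southern Research Institute: a selective antiviral score that combines the degree of inhibition of virus-induced cytopathogenic effect with the degree of cytotoxicity from the test compound, determined by a modification of a published method.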

Vero [3] = assay: Minimum inhibitory concentration of cytopathogenic-induced effect was determined against Herpes simplex virus (HSV) -2 in vero cell monolayer culture; assay type: functional; details: Chlorocebus sabaeus
Human alphaherpesvirus 2 [4] = assay: Evaluated virus rating for Herpes simplex virus (HSV) -2; assay type: functional; method in brief: as §1
[5] = Virus rating is measurement of degree of inhibition of virus-induced cytopathogenic effects and the degree of cytotoxicity produced by the test compound for influenza type A2; assay type: functional
Vero [6] = assay: Inhibition of cytopathogenic effect was determined against Herpes simplex virus (HSV) -2 in vero cell monolayer culture; assay type: functional; details: Chlorocebus sabaeus

SMILES	ID90 (Vero [1])	Virus rating (Human alphaherpesvirus 2 [2])	MIC50 (Vero [3])	Virus rating (Human alphaherpesvirus 2 [4])	Virus rating [5]	MIC50 (Vero [6])
Nc1nc(O)c2ncn(CC=C(CO)CO)c2n1	25 µM	1.5	65.6 µg/mL (≈ 261 µM)	–	–	–
Nc1ncnc2c1ncn2CC=C(CO)CO	–	–	–	0.6	0.3	939 µg/mL (≈ 3990 µM)
Nc1nc2c(ncn2COCCO)c(=O)[nH]1 [ACYCLOVIR]	–	5.1	–	–	–	4.3 µg/mL (≈ 19.1 µM)
NC(=O)c1ncn([C@@H]2O[C@H](CO)[C@@H](O)[C@H]2O)n1 [RIBAVIRIN]	–	–	–	–	2.8	–
Nc1ncnc2c1ncn2[C@@H]1O[C@H](CO)[C@@H](O)[C@@H]1O [VIDARABINE]	–	1.2	–	–	–	26.8 µg/mL (≈ 100 µM)

Source: ChEMBL document CHEMBL1123751, “Synthesis and biological activity of unsaturated carboacyclic purine nucleoside analogues” (J Med Chem, 1987)
